This note sets out measurements from ChEMBL document CHEMBL3217642, “Mechanistic insight into inhibition of two-component system signaling” (Medchemcomm, 2013).

Activity calls are given as the source filed them. The calls are words filed in the database; no cut-off is given here.

Assay [1] deals with Thermotoga maritima. The assay is described as follows: Displacement of BODIPY-FL-ATP-gamma-S from Thermotoga maritima histidine kinase HK853 at 1 mM to 600 uM. The gist of the method:
(§1)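 Purified HK853 (600 ng) in 50 mM Tris–HCl, 0.2 M KCl, 5 mM MgCl2, pH 7.8 preincubated 30 min with varied analogue concentrations (DMSO ≤5% v/v), then labeled with BODIPY-FL-ATPγS (2 μM final), 1 h RT in dark. Quenched with SDS loading buffer (unheated), resolved by SDS-PAGE, fluorescence band intensity integrated; gels then coomassie stained.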

Assay [2] in a line: Inhibition of Thermotoga maritima histidine kinase HK853 autophosphorylation. The gist of the method:
as §1

A short description of assay [3]: Binding affinity to Thermotoga maritima histidine kinase HK853 by STD-NMR analysis.
Assay [4] deals with Thermotoga maritima. The assay is described as follows: Binding affinity to Thermotoga maritima histidine kinase HK853 by STD-NMR analysis in presence of ADP.
For assay [5], the system named is Thermotoga maritima. The assay is described as follows: Induction of Thermotoga maritima histidine kinase HK853 aggregation up to 10 mM by gel based assay. Put shortly: (§2)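 Purified HK853 (0.44 μM) in 20 mM HEPES pH 7.5, with or without 0.1% final Triton X-100, incubated with varied analogue concentrations (DMSO ≤5% v/v) 4 h RT. Read by native-PAGE with silver staining (band disappearance), and by SDS-PAGE after BS3 crosslinking (100-fold molar excess, 2 h RT, quenched with 20 mM ammonium bicarbonate) with silver staining.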

Assay [6] has as its system Thermotoga maritima. Description: Inhibition of Thermotoga maritima histidine kinase HK853 autophosphorylation up to 10 mM. The gist of the method:
as §1

The subject of assay [7] is Thermotoga maritima. The assay is described as follows: Binding affinity to Thermotoga maritima histidine kinase HK853 D411A mutant by STD-NMR analysis.
The test system of assay [8] is Thermotoga maritima. Description: Induction of Thermotoga maritima histidine kinase HK853 aggregation up to 1000 uM by gel based assay. Put shortly:
as §2

In assay [9] the test system is Thermotoga maritima. Description: Inhibition of Thermotoga maritima histidine kinase HK853 autophosphorylation at 10 mM. The gist of the method:
as §1

For `CCCCCCCOc1ccc(CCNC(=N)N)cc1`, the inhibition entry in the assay with Thermotoga maritima [1] was “Active”.
By IC50 is commonly meant the concentration that inhibits the measured activity by half. Higher therefore signals lower potency. `C/C(=C/CC(C)(C)/C=C/C(=O)N[C@@H](Cc1c[nH]c2ccccc12)C(=O)O)CC/C=C(\C)Br` had an IC50 in assay [2] of 44 µM.
For `CCCN(C(=O)/C(C#N)=C(/C)O)c1nc(-c2ccc(C(C)(C)C)cc2)cs1`, the concentration for half-maximal inhibition (IC50) in assay [2] was 30 µM.
For orientation: Kd means a measure of binding affinity in units of concentration. With `CS(=O)(=O)c1ccc(CCNC(=N)N)cc1`, the equilibrium dissociation constant (Kd) in assay [3] worked out at 580 µM. Moreover, the result in the assay with Thermotoga maritima [4] and with Thermotoga maritima [5] was inactive. Moreover, in the assay on Thermotoga maritima [6], the inhibition result was “Active”.
`N=C(N)NCCc1ccc(O)cc1` displayed a Kd in assay [3] of 2410 µM. Moreover, in the assay on Thermotoga maritima [7], the outcome was inactive. For the same compound, the inhibition entry with Thermotoga maritima [8] and with Thermotoga maritima [9] was “inactive” throughout.
In the case of `CCCCCCCCCCOc1ccc(CCNC(=N)N)cc1`, the inhibition result with Thermotoga maritima [1] was “Active”.
